Fold change (FC) and IC50 data for three compounds are collected here from ChEMBL document CHEMBL3098083, “Curcumin glucuronides: assessing the proliferative activity against human cell lines” (Bioorg Med Chem, 2014).

What is called IC50 is the point on the concentration scale where inhibition reaches its midpoint. A low value points to inhibition by little substance.

The first test deals with KBM5. As to the kind of experiment: Inhibition of TNF-induced NF-kappaB activation in human KBM5 cells at 50 uM preincubated for 4 hrs followed by TNF addition measured after 30 mins by EMSA relative to control. In kind it is cell-based.
Details: not given
The essentials: (§1)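 KBM-5 cells (IMDM, 15% FBS) were pretreated 4 h, then stimulated with bacteria-derived human recombinant TNF at 0.1 nM for 30 min. Nuclear extracts (15 μg protein) were incubated with 16 fmol 32P-labelled 45-mer HIV-LTR NF-κB oligonucleotide for 30 min at 37 °C. Complexes were resolved on 6.6% native polyacrylamide gels, and bands were quantified by phosphorimaging.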
(In EMSA bound probe runs differently from free probe, usually more slowly.)
With `COc1cc(/C=C/C(O)=C/C(=O)/C=C/c2ccc(O[C@@H]3O[C@H](C(=O)O)[C@@H](O)[C@H](O)[C@H]3O)c(OC)c2)ccc1O`, the fold change (FC) was found to be 5.1.

Turning to `COc1cc(/C=C/C(=O)CC(=O)/C=C/c2ccc(O)c(OC)c2)ccc1O` [CURCUMIN], the fold change (FC) amounted to 0.8.

On to `COc1cc(/C=C/C(=O)/C=C(O)/C=C/c2ccc(O[C@@H]3O[C@H](C(=O)O)[C@@H](O)[C@H](O)[C@H]3O)c(OC)c2)ccc1O[C@@H]1O[C@H](C(=O)O)[C@@H](O)[C@H](O)[C@H]1O`, for which the fold change (FC) was 5.5.

For the next test, the system named is KBM5. As to the kind of experiment: Inhibition of TNF-induced NF-kappaB activation in human KBM5 cells at 10 uM preincubated for 4 hrs followed by TNF addition measured after 30 mins by EMSA relative to control.
Details: not given
The class given is cell-based. The essentials: as §1
As for `COc1cc(/C=C/C(O)=C/C(=O)/C=C/c2ccc(O[C@@H]3O[C@H](C(=O)O)[C@@H](O)[C@H](O)[C@H]3O)c(OC)c2)ccc1O`, the fold change (FC) came to 5.3.

Take `COc1cc(/C=C/C(=O)CC(=O)/C=C/c2ccc(O)c(OC)c2)ccc1O` [CURCUMIN]: the fold change (FC) was found to be 3.

As for `COc1cc(/C=C/C(=O)/C=C(O)/C=C/c2ccc(O[C@@H]3O[C@H](C(=O)O)[C@@H](O)[C@H](O)[C@H]3O)c(OC)c2)ccc1O[C@@H]1O[C@H](C(=O)O)[C@@H](O)[C@H](O)[C@H]1O`, the fold change (FC) came out at 5.6.

Test system in the next test: not listed separately
As to the kind of experiment: Antiproliferative activity against human U266 cells after 72 hrs by MTT assay. The class given is functional, cell-based. As to conditions: U-266, 72 h. The method, boiled down: (§2)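 Cells seeded at 5 × 10^3 per well in triplicate and exposed to 1, 5, 10, 25, 50, 100 or 200 μM for 72 h at 37 °C. MTT was added for 2 h, then SDS/DMF extraction buffer overnight, and A570 was read. Results are % viability, mean ± SD. Media: KBM-5 in IMDM/15% FBS; Jurkat and U266 in RPMI 1640; A549 in DMEM/10% FBS; all with penicillin/streptomycin.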
On the technique in general: Tetrazolium assays rely on reduction of a dye to a coloured formazan, in cell work by metabolically active cells.
In turn, `COc1cc(/C=C/C(O)=C/C(=O)/C=C/c2ccc(O[C@@H]3O[C@H](C(=O)O)[C@@H](O)[C@H](O)[C@H]3O)c(OC)c2)ccc1O` came in with an IC50 of more than 200 µM.

For `COc1cc(/C=C/C(=O)CC(=O)/C=C/c2ccc(O)c(OC)c2)ccc1O` [CURCUMIN], the IC50 came out at 7.57 µM.

With `COc1cc(/C=C/C(=O)/C=C(O)/C=C/c2ccc(O[C@@H]3O[C@H](C(=O)O)[C@@H](O)[C@H](O)[C@H]3O)c(OC)c2)ccc1O[C@@H]1O[C@H](C(=O)O)[C@@H](O)[C@H](O)[C@H]1O`, the IC50 is more than 200 µM.

For another test, the system named is A549. As to the kind of experiment: Antiproliferative activity against human A549 cells after 72 hrs by MTT assay. In kind it is functional, cell-based. Conditions: A549, 72 h. The essentials: as §2
Compound `COc1cc(/C=C/C(O)=C/C(=O)/C=C/c2ccc(O[C@@H]3O[C@H](C(=O)O)[C@@H](O)[C@H](O)[C@H]3O)c(OC)c2)ccc1O` displayed an IC50 of more than 200 µM.

Take `COc1cc(/C=C/C(=O)CC(=O)/C=C/c2ccc(O)c(OC)c2)ccc1O` [CURCUMIN]: the IC50 came out at 17.3 µM. That is a double-digit micromolar value.

Regarding `COc1cc(/C=C/C(=O)/C=C(O)/C=C/c2ccc(O[C@@H]3O[C@H](C(=O)O)[C@@H](O)[C@H](O)[C@H]3O)c(OC)c2)ccc1O[C@@H]1O[C@H](C(=O)O)[C@@H](O)[C@H](O)[C@H]1O`, the IC50 was more than 200 µM.

The test system of a further test is Jurkat. As to the kind of experiment: Antiproliferative activity against human Jurkat cells after 72 hrs by MTT assay. The class given is functional, cell-based.
Details: not given
The method, boiled down:
as §2
Turning to `COc1cc(/C=C/C(O)=C/C(=O)/C=C/c2ccc(O[C@@H]3O[C@H](C(=O)O)[C@@H](O)[C@H](O)[C@H]3O)c(OC)c2)ccc1O`, the IC50 is more than 200 µM.

Take `COc1cc(/C=C/C(=O)CC(=O)/C=C/c2ccc(O)c(OC)c2)ccc1O` [CURCUMIN]: the IC50 worked out at 4.29 µM. In other words, the single-digit micromolar range.

`COc1cc(/C=C/C(=O)/C=C(O)/C=C/c2ccc(O[C@@H]3O[C@H](C(=O)O)[C@@H](O)[C@H](O)[C@H]3O)c(OC)c2)ccc1O[C@@H]1O[C@H](C(=O)O)[C@@H](O)[C@H](O)[C@H]1O` showed an IC50 of more than 200 µM.

Test system in a further test: not listed separately
As to the kind of experiment: Antiproliferative activity against human KBM5 cells after 72 hrs by MTT assay. Conditions: KBM5, 72 h. The class given is functional, cell-based. The essentials:
as §2
Turning to `COc1cc(/C=C/C(O)=C/C(=O)/C=C/c2ccc(O[C@@H]3O[C@H](C(=O)O)[C@@H](O)[C@H](O)[C@H]3O)c(OC)c2)ccc1O`, the IC50 was more than 200 µM.

Consider `COc1cc(/C=C/C(=O)CC(=O)/C=C/c2ccc(O)c(OC)c2)ccc1O` [CURCUMIN], for which the midpoint of inhibition, the IC50, lay at 3.84 µM.

`COc1cc(/C=C/C(=O)/C=C(O)/C=C/c2ccc(O[C@@H]3O[C@H](C(=O)O)[C@@H](O)[C@H](O)[C@H]3O)c(OC)c2)ccc1O[C@@H]1O[C@H](C(=O)O)[C@@H](O)[C@H](O)[C@H]1O`: the IC50 is more than 200 µM.

A further test deals with KBM5. As to the kind of experiment: Inhibition of TNF-induced NF-kappaB activation in human KBM5 cells at 25 uM preincubated for 4 hrs followed by TNF addition measured after 30 mins by EMSA relative to control. The class given is cell-based.
Details: not given
The essentials:
as §1
Consider `COc1cc(/C=C/C(O)=C/C(=O)/C=C/c2ccc(O[C@@H]3O[C@H](C(=O)O)[C@@H](O)[C@H](O)[C@H]3O)c(OC)c2)ccc1O`, for which the fold change (FC) amounted to 5.3.

`COc1cc(/C=C/C(=O)CC(=O)/C=C/c2ccc(O)c(OC)c2)ccc1O` [CURCUMIN]: the fold change (FC) stood at 1.

As to `COc1cc(/C=C/C(=O)/C=C(O)/C=C/c2ccc(O[C@@H]3O[C@H](C(=O)O)[C@@H](O)[C@H](O)[C@H]3O)c(OC)c2)ccc1O[C@@H]1O[C@H](C(=O)O)[C@@H](O)[C@H](O)[C@H]1O`, the fold change (FC) was 5.6.
